Measured values of several laboratories.
pIC50: −log10 of the molar value.
Cell line: HL-60
Read-out: cell growth or viability

Structure (SMILES)	technique	time	setting	pIC50
COc1ccc(C(=O)c2ccccc2)c(O)c1	resazurin	72 h	dark	~3.92
CN1c2ccccc2C(=O)N2[C@H](C(=O)Nc3ccc(/C=C/C(=O)NO)cc3)Cc3c([nH]c4ccccc34)[C@@H]12	–	–	–	6.20
COc1cc(-c2nc(C(=O)Nc3nnc(-c4cc5ccccc5n4C)s3)cc3c2[nH]c2ccccc23)cc(OC)c1OC	MTT	72 h	–	5.00
CC(C)[C@H](N)C(=O)N1CCC[C@H]1B(O)O	ATP luminescence	48 h	–	6.94
O=C(Nc1nnc(-c2cc3ccccc3[nH]2)s1)c1cc2c([nH]c3ccccc32)c(-c2ccccc2)n1	MTT	72 h	–	5.08
COc1cc(/C=C/C(=O)CC(=O)/C=C/c2ccc(O)c(OC)c2)ccc1O	resazurin	72 h	dark	5.39
O=c1[nH]c(=S)n(Cc2ccc(Cl)cc2CNCC(F)(F)F)c2cc[nH]c12	–	–	–	5.89
CC(C)C[C@H](NC(=O)[C@H](Cc1ccccc1)NC(=O)c1cnccn1)B(O)O	ATP luminescence	–	–	8.39
CCCCN(Cc1ccc(C(=O)NO)cc1)C(=O)Nc1ccccc1	ATP luminescence	72 h	–	6.05
N[C@@H](CC(=O)N1CCN(C(c2ccc(F)cc2)c2ccc(F)cc2)CC1)C(=O)N1Cc2ccccc2C1	ATP luminescence	48 h	–	5.57
CCn1c(-c2nnc(NC(=O)c3cc4c([nH]c5ccccc54)c(-c4ccc(OC)cc4)n3)s2)cc2ccccc21	MTT	72 h	–	4.34
CCCON(Cc1ccc(C(=O)NO)cc1)C(=O)Nc1ccccc1	ATP luminescence	72 h	–	5.77
